# Screens as filed in PubChem BioAssay.
# A selection: hits, their analogues and other compounds. The true share with any hit is near 7.2%.
# M1 antag = antagonists of rat M1 muscarinic receptor | CHO-M1 cells, Fluo-4 calcium, ACh EC80 antagonist mode; stronger effect = lower value | B-score at 10 µM | actives 3.4% (n = 64,000) | AID 628;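 active = calcium fluorescence response, raw or row-and-column corrected B-score, differing from the plate sample mean either way at a set confidence level, mostly lower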
# DAT uptake mod = human DAT dopamine uptake with cocaine, either direction | LLC-PK1 hDAT cells, [14C]-dopamine uptake with cocaine IC80; actives deviate in either direction | B-score at 10 µM | actives 1.3% (n = 110,000) | AID 449768;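 active = Z score or B-score, a plate-position-corrected score, falls beyond the plate's 99.7% confidence bounds, in either direction; inactive = both scores lie inside the 99.7% bounds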;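 note: scored against the spread of the other compound wells on the same plate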
# Target sequence (Q01959 whole entry, looked up): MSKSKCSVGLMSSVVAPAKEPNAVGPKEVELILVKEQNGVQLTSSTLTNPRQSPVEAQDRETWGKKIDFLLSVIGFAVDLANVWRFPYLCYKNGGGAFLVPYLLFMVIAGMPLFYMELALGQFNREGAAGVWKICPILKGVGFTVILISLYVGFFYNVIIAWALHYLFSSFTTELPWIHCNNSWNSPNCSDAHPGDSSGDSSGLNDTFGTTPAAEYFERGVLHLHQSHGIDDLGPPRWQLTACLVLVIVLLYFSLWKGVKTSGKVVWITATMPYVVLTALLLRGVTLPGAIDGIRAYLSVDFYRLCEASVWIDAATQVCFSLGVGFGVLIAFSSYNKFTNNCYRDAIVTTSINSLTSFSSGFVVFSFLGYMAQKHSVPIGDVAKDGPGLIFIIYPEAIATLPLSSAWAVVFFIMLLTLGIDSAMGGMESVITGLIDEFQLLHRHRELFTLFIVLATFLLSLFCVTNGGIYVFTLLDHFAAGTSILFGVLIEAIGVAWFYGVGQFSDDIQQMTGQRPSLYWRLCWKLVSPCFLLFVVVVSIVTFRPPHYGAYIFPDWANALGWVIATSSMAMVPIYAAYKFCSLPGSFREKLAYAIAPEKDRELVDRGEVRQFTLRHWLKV
# BAP1 inh = inhibitors of human BAP1 deubiquitinase | actives 0.48% (n = 72,000) | calls only at 20 µM | AID 436 | recombinant BAP1, Ub-AMC hydrolysis fluorescence kinetic; stronger effect = lower value;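 active = activity remaining at or below 50% of control, provided the compound also passes the data quality filters; inactive = the rest, including low values that fail the filters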;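 note: 100% = DMSO wells rate and 0% = substrate alone blank rate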
# M1 ag = M1 muscarinic receptor agonism. CHO-M1 cells, Fluo-4 calcium fluorescence, agonist mode; stronger effect = higher value. B-score at 10 µM. actives 3% (n = 64,000);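 active = fluorescence rise, raw or as B-score row- and column-corrected plate score, outside the 99.7% band of its plate's samples, either direction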
# HEK293 NFkB inh = lowers PMA/ionomycin-induced NF-kB signal in HEK293 cells | HEK-293 NF-kB luciferase reporter, luminescence | inhibition, % at 3 µM | actives 0.21% (n = 62,000);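 active = inhibition above the mean of all tested compounds plus 3 SD, cut at about 40% in these data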;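 note: 0% = stimulated DMSO wells and 100% = 10 µM reference inhibitor 5653914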
#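 Signal: luciferase luminescence; Material: HEK-293 cells with stable firefly luciferase reporter driven by four HIV NF-kB elements; Probe or stimulus: PMA with ionomycin; Replication: tested once; Times: 1 h compound pretreatment, then 16 h stimulation at 37 °C, 5% CO2; Benchmarks: DMSO and 10 µM reference inhibitor; Evaluation: per-plate % inhibition versus controls.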
# D1 allo mod = D1 dopamine receptor (human) allosteric modulation. P21728. HEK293 D1, CRE-luciferase, dopamine EC30 potentiation; actives deviate in either direction. B-score at 10 µM. actives 5.9% (n = 58,000);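 active = luminescence count or its row- and column-corrected plate score outside the 99.7% band of the plate's sample wells, on either side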
# M1 ag confirm = confirmation of rat M1 muscarinic receptor agonists; shares compounds with M1 ag; CHO-M1 cells, Fluo-4 calcium fluorescence, agonist mode; actives lie on both sides; fluorescence change (max-min) at 10 µM; actives 19% (n = 1,700); AID 1488;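 active = fluorescence change differs from the solvent-only DMSO control mean at a set confidence level in both duplicate runs; inconclusive = differs from solvent-only control mean in just one of two runs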;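 note: an EC20 dose of acetylcholine follows compound addition during the same imaging run; raw fluorescence intensity difference in instrument units with no normalization to controls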
# M4 ag counter = rat M4 muscarinic agonism, M1 counter-screen. shares compounds with M1 ag. CHO M4/Gqi5 cells, Fluo-4 calcium fluorescence, agonist mode; actives lie on both sides. fluorescence change (max-min) at 10 µM. actives 9% (n = 1,700). AID 1741;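 active = fluorescence change differing from the plate's solvent-only control wells at 99.7% confidence in both duplicates, whether higher or lower; inconclusive = differs from solvent controls in only one of two duplicates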
# The depositor's hits bear a star; i = inactive; ? = inconclusive; · = no result shown.
SMILES,M1 antag,DAT uptake mod,BAP1 inh,M1 ag,HEK293 NFkB inh,D1 allo mod,M1 ag confirm,M4 ag counter
CCN1C(=Nc2cccnc2)SCC1(O)c1ccccc1 (stereo not given),·,·,i,·,·,·,·,·
O=C1OCC2=C1C(c1ccc(F)cc1)Sc1ccccc1N2 (stereo not given),·,-0.23,·,·,·,·,·,·
CCOC(=O)c1oc2ccc(S(=O)(=O)Nc3ccc4c(c3)n(C)c(=O)n4C)cc2c1C,-1.6,0.19,i,5.3*,26,2.4,?,-76
COc1ccc(-n2nc(C(=O)NCC(=O)NCc3ccco3)c3ccccc3c2=O)cc1Cl,0.37,-0.00012,·,2.5,11,0.89,·,·
C=CCOC(=O)C1=C(C)NC(=O)NC1c1ccccc1 (stereo not given),·,·,i,·,·,·,·,·
Cc1ccc(Cl)cc1N1CCN(C(=O)Cn2ccc3ccccc3c2=O)CC1,-0.047,0.13,i,8.7*,8,0.038,3.7,-26
COc1cc(N)ccc1Cc1ccc(N)cc1OC,1.1,-0.29,i,3.7*,14,-0.4,-19,-27
CCOC(=O)C(CC)n1cnc2c(nnn2-c2ccc(C)cc2)c1=O (stereo not given),0.53,0.45,i,6.4*,16,-0.56,-22,-71*
CCCOC(=O)C1=C(C)N(CC)C(=O)NC1c1ccc([N+](=O)[O-])cc1 (stereo not given),·,·,i,·,·,·,·,·
COc1ccc(C2C3=C(CC(C)(C)CC3=O)OC3=C2C(=O)CC(C)(C)C3)cc1[N+](=O)[O-],·,·,i,·,·,·,·,·
Cc1ccc2nc(-c3ccccn3)cc(C(=O)NC3CCN(C)CC3)c2c1,-0.18,0.092,i,-2.3*,12,-0.87,-20,-46
N#CC1(c2nc3ccccc3[nH]2)CC1c1ccc2c(c1)OCO2 (stereo not given),0.29,0.32,i,2.9*,14,-0.93,-34*,-82
Cc1cc(OCC(=O)Nc2cc3nn(-c4ccccc4)nc3cc2C)ccc1Cl,·,·,i,·,·,·,·,·
O=C(NCC1CCCO1)c1ccccc1-c1nc(-c2ccccc2)no1 (stereo not given),0.1,-0.7,i,2.4*,6,·,-15,?
CCOc1ccc(C2=CS/C(=C(\C#N)c3nnc4n3CCCCC4)N2CC)cc1,-0.056,2.3,·,3.8*,2,-3.7,-18,-38
O=C(Nc1nnc(C2CC2)s1)c1ccc(S(=O)(=O)c2ccccc2)cc1,·,0.92,·,·,·,·,·,·
C#CCOC(=O)c1ccccc1C(=O)OCC#C,-0.14,-0.62,i,-0.32,1,1.9,·,·
O=C(Oc1ccc(OC(=O)c2ccncc2)cc1)c1ccncc1,0.44,·,i,-0.27,21,-0.42,·,·
OCC12COC(c3ccccc3)N1C(c1ccccc1)OC2 (stereo not given),0.8,0.38,i,8.3*,9,-0.49,-16,?
O=C(Cn1nnc(-c2ccncc2)n1)N1CCc2ccccc21,·,-0.26,i,·,20,-0.42,·,·
COc1cccc(C(=O)Nc2nc(-c3ccc(F)cc3)cs2)c1,·,·,i,·,·,·,·,·
O=C(O)C1C2CC=CC2c2cc(Oc3ccccc3)cc3c2N1CC1CC=CC31 (stereo not given),·,·,i,·,·,·,·,·
c1ccc2c(c1)CCN(c1ncnc3c1[nH]c1ccccc13)C2,-3.4*,-1.6,i,5.6*,·,·,10,-25
Cc1cc2cc(CCNC(=O)c3ccc(S(=O)(=O)N4CCOCC4)cc3)c(=O)[nH]c2cc1C,-1.9,1.1,i,6.7*,0,-0.85,?,-67
CC1(C)Cc2c(sc3nc(-c4ccccc4)n(N)c(=O)c23)CO1,·,-1.5,·,·,·,·,·,·
SMILES,M1 antag,DAT uptake mod,BAP1 inh,M1 ag,HEK293 NFkB inh,D1 allo mod,M1 ag confirm,M4 ag counter
ClCCCN1c2ccccc2Sc2ccc(Cl)cc21,·,·,i,·,·,·,·,·
N#CC(C(=O)OC1CCCCC1)c1nc2ccccc2nc1N1CCOCC1 (stereo not given),4.8*,-0.0023,i,72*,5,1.5,-13,-26
COc1ccc(/C=N/N=C/c2ccc(OC)c(O)c2)cc1O,·,-0.55,·,·,·,·,·,·
O=C(NCC(=O)N(c1ccccc1)C(C(=O)NCC1CCCO1)c1ccccc1)c1ccco1 (stereo not given),-0.32,-1.1,i,8.3*,12,-0.81,?,-54
CCOC(=O)c1nnn(-c2nonc2N)c1CN1CCc2ccccc2C1,0.22,-0.43,i,-2.7*,9,0.22,-27*,?
Cc1ccc(-c2nnc3n2CCCCC3)cc1,·,-1.3,·,·,·,·,·,·
CC1(C)Cc2c(c(-c3ccco3)[nH]c(=O)c2C#N)CS1,0.031,-0.91,i,24*,·,·,4.6,-35
Cn1c2ccccc2c2c(C(=O)NCC3CCCO3)cn(C3CCCC3)c(=O)c21 (stereo not given),0.0061,-0.022,·,8.8*,5,0.87,-9.8,-63
CC(=O)c1ccc(OCCCC(=O)OCC(=O)N2CCN(c3ccccc3)CC2)cc1,-0.73,0.24,i,9.3*,-11,-0.072,-0.8,-75
Nc1c(-c2ccccc2)nc(Cl)nc1-c1ccccc1,·,0.11,·,·,·,·,·,·
CCCc1nc2oc3c(OC)ncnc3c2c2c1COC(C)(C)C2,·,1.1,·,·,·,·,·,·
O=C1CNCc2[nH]c3ccccc3c2N1c1ccccc1,0.052,-0.0015,i,-0.76,5,1.8,·,·
O=C(Cc1cccs1)Nc1cccc(C(=O)Nc2ccco2)c1,-0.43,0.1,i,5.5*,20,0.058,-4.1,?
O=C(Nc1ccc(Br)c(C(F)(F)F)c1)c1ccc(F)cc1,·,·,i,·,·,·,·,·
O=C(CSc1nc2c(cnn2-c2ccccc2)c(=O)[nH]1)N1CCOCC1,-0.81,0.0058,i,0.56,10,0.22,·,·
O=C1c2ccccc2C(=O)N1SC1CCCCC1,-0.76,-0.82,i,6.4*,11,·,?,-43
CC1CCC(NC(=O)c2cc3c(=O)n(C)c4ccccc4c3n2C)CC1 (stereo not given),-0.19,1.3,i,3.7*,9,0.025,-7.6,-17
CC(=O)N1CCN(C2=Nc3cccc4cccc2c34)CC1,-0.69,1,i,9.5*,18,·,101*,92*
CCOC(=O)C1CCCN(C/C(O)=C(\C#N)c2nc(-c3ccc(Cl)cc3)cs2)C1 (stereo not given),0.14,0.93,i,21*,5,-0.082,?,-29
COc1ccc2[nH]c(=O)c(CN(Cc3nnnn3Cc3ccccc3)CC3CCCO3)cc2c1 (stereo not given),0.72,1,·,-0.47,20,·,·,·
